An excerpt weighted towards active compounds, which were near 2.2% of everything screened.
Wee1 degr inh: blocks degradation of human Wee1 kinase; P30291; reporter increase, % at 5 µM; HeLa Luc-Wee1K328M stability, luciferase luminescence; 100% = proteasome inhibitor MG132 effect; AID 1321; hit rate 1.2% among 220,000;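 active = activation above the mean of all tested compounds plus 3 SD, set per screening run, cut at about 8.8% in these data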;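 note: cells exposed to compound for 20 h before luminescence read; 0% = DMSO alone and 100% = MG132 at 30 µM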
Mdm2 ligase inh: blocks human Mdm2 ubiquitin ligase activity | Q00987 | cell-based MDM2 ubiquitination luciferase reporter, 2 h; 0 = plate control, 100 = twice control, blank-subtracted | signal enhancement, % at 5 µM | hit rate 0.11% among 210,000 | AID 1230;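 active = signal enhancement of 30% or more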;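 note: luminescence tracks abundance of the self-degrading MDM2-luciferase fusion protein; higher signal means inhibition of MDM2 E3 ligase activity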
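Assay system: stable mammalian line carrying autodegrading MDM2–luciferase fusion reporter; Input: 2000 cells in each well; Compound dosing: single-point 5 µM; Schedule: 2 h compound exposure at 37 °C; Signal: SteadyLite luciferase luminescence after 15 min room-temperature reagent incubation; Evaluation: % luminescence enhancement versus blank-corrected plate control mean; Benchmarks: plate controls and plate blanks.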
Hsp70 act: transcriptional activators of Hsp70; HeLa Hsp70 promoter luciferase reporter, luminescence; scaled: vehicle 0, proteasome-inhibitor control 100%; activation, % at 10 µM; hit rate 0.04% among 200,000;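 active = activation above the mean across all tested compounds plus 3 SD, cutoff set per campaign, cut at about 5.5% in these data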;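 note: 100% = MG132 at 30 µM as the positive control and 0% = DMSO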
RBBP9 inh: human RBBP9 hydrolase inhibition | recombinant RBBP9, FP-Rh probe fluorescence polarization | inhibition, % at 7.94 µM | hit rate 0.2% among 220,000 | AID 1515;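 active = inhibition above the campaign mean of all tested compounds plus 3 SD, cut at about 14% in these data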;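 note: plate controls were DMSO wells with RBBP9 for no effect and wells lacking RBBP9 protein for full effect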
Target sequence (O75884 whole entry, looked up): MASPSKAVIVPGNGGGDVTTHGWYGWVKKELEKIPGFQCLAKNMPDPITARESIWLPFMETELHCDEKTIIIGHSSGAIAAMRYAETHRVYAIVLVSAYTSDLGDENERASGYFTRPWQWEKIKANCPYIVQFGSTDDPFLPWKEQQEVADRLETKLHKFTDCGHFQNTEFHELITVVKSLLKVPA
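Measured by: FP readout at 525/598 nm; material: recombinant human RBBP9; also added: Serine-hydrolase probe FP-Rh, 375 nM pre-mixing; medium: Tris buffer pH 8.0, NaCl, Pluronic; replication: one well per compound; doses: one concentration, 7.94 µM nominal, 0.794% DMSO; timing: preincubation 30 min plus labeling 45 min at 25 °C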
INS promoter inh: TRM-6 insulin promoter activity inhibition | inhibition, % at 2 µM | TRM-6 cells, insulin promoter-eGFP reporter, imaging; reporter expression induced with tamoxifen | hit rate 0.9% among 130,000;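 active = inhibition above the mean plus 3 SD, with well images judged a real hit on visual review, cut at about 60% in these data, passing the limit was not always enough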
Ins promoter up: MIN6 insulin promoter up-regulation; MIN6 insulin promoter-GFP reporter, high-content imaging; active compounds read high; z-score at 5 µM; hit rate 0.3% among 190,000; AID 1625;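 active = z-score above 3 at 5 µM with at least 500 cells counted in the well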
Wee1 degr conf: confirmation of human Wee1 degradation inhibitors. shares compounds with Wee1 degr inh. hit rate 4% among 1,100. HeLa Luc-Wee1K328M degradation, luminescence; vehicle 0%, proteasome-blocked wells 100%. AID 1410. activation, % at 5 µM; in the data active = activation above about 8.9%
Starred values were filed as active, the others as inactive; / = no result given.

SMILES	Wee1 degr inh	Mdm2 ligase inh	Hsp70 act	RBBP9 inh	INS promoter inh	Ins promoter up	Wee1 degr conf
Cc1cc(C)n2nc(C(=O)NCc3ccco3)cc2n1	17*	-14	0	-11	/	-0.1	1
CC(C)(C)c1nnc(SCC(=O)c2ccccc2)n(N)c1=O	0	-9	0	-6	-57	0.41	/
CCN(CC)C(=O)CSCc1cnn(-c2ccccc2)c1-n1cccc1	16*	-22	0	5	4	0.42	1
O=C(N/N=C/c1ccc(Br)s1)c1ccccc1[N+](=O)[O-]	-2	-1	0	-3	12	-0.19	/
O=C(N/N=C/c1ccc(Cl)cc1Cl)c1cccc(F)c1	1	-7	1	-2	65	-0.48	/
Cc1cccc(C(=O)N[C@H](C(=O)Nc2nc3ccccc3[nH]2)C(C)C)c1	-1	-3	0	-7	/	-1.9	/
Cc1ccc(-n2nnnc2SCC(=O)Nc2ncc(Cc3ccccc3Cl)s2)cc1	1	-3	0	-3	/	-0.33	/
O=C(Nc1nc(-c2ccccn2)cs1)c1ccc2c(c1)OCCO2	31*	-30	0	1	/	-1.4	2
COc1ccc(NC(=O)Nc2ccccc2SC)cc1	11*	-13	0	-3	/	0.68	2
C=CCn1c(SCC(=O)Nc2cc(NC(C)=O)ccc2OC)nnc1-c1ccccn1	12*	-4	0	0	/	/	1
Cc1ccc(S(=O)(=O)N2CCCCC2)cc1C(=O)Nc1cccnc1	18*	-7	/	6	/	-0.09	2
Cc1cc(C)nc(NC(=O)c2ccc(Cl)cc2)n1	17*	12	0	-1	14	0.21	-1
O=c1c(Cl)c(Cl)cnn1Cc1ccc(F)cc1	-1	-93	0	-6	/	0.61	/
O=C(CSc1nc2[nH]ncc2c(=O)n1-c1ccccc1Cl)N1CCCC1	3	-13	0	-5	/	-0.36	/
CCOc1ccc(S(=O)(=O)NCCC(=O)N2CCN(c3ccc(OC)cc3)CC2)cc1	11*	-12	0	-5	-5	-0.86	-1
CCOc1ccc(NS(=O)(=O)c2cc(OCC(N)=O)c(C)cc2Cl)cc1	-2	2	0	1	-36	-0.29	/
Cc1nnc(SCC(=O)NCc2ccc(F)cc2)[nH]c1=O	11*	8	0	-9	/	-0.04	2
O=C(Nc1ccc(F)c(F)c1)c1cccnc1	7	-8	-1	-9	-3	-0.08	/
Cc1ccc(/C=C2/C(=O)N=C(N)N2C)s1	1	-4	0	-9	-158	-0.15	/
CN(C)c1ccc(NC(=O)CCn2c(=S)oc3ccccc32)cc1	11*	-5	0	5	27	-0.04	2
O=C(NC(=S)NCCN1CCOCC1)c1ccc(Cl)cc1Cl	5	-2	0	-4	/	-1.4	/
CCOC(=O)C1=c2/c(=C/c3ccncc3)c(N)c(C(=O)OC)n2C(=O)C(c2ccncc2)S1 (stereo not given)	19*	-20	0	-3	20	-0.62	1
Cc1ccccc1-n1c2nc(=O)n(C)c(=O)c-2cc2ccccc21	14*	2	/	2	/	-0.62	1
O=C(/C=C/c1ccc(Cl)c(Cl)c1)N1CCc2ccccc21	19*	-11	0	-3	/	0.36	5
CC(=O)Nc1ccc(C(O)(C(F)(F)F)C(F)(F)F)cc1	12*	-4	0	-2	-57	1.1	2
SMILES	Wee1 degr inh	Mdm2 ligase inh	Hsp70 act	RBBP9 inh	INS promoter inh	Ins promoter up	Wee1 degr conf
O=C(N[C@H](C(=O)O)c1ccccc1)C1CCC(Cn2nnc3ccccc3c2=O)CC1 (stereo not given in full)	-1	-11	/	0	/	/	/
COc1ccc(-c2n[nH]c(=S)n2/N=C/C=C/c2ccccc2OC)cc1	11*	-10	0	-5	/	-0.08	7
COc1ccc2cc(C(N)=O)c(=Nc3ccccc3)oc2c1	11*	-20	0	-4	14	/	5
COC(=O)C1CC(O)CN1C(=O)Nc1ccccc1 (stereo not given)	-2	-3	0	-4	/	0.06	/
Cc1ccc(-c2cc(C(=O)Nc3c(C)n(C)n(-c4ccccc4)c3=O)[nH]n2)c(O)c1C	-1	-2	/	-5	/	-0.18	/
Cc1cccc(-n2c(SCC(=O)O)nc3sc4c(c3c2=O)CCC4)c1	13*	5	/	-5	/	0.14	0
COc1cc(-c2nc3ccccn3c2/N=C/c2cccc(OC)c2O)ccc1O	2	-29	0	-6	36	-0.02	/
COc1ccc(C2=Nc3cccc4cccc(c34)N2)cc1	0	-6	0	-4	-13	0.25	/
CC1=C(C(=O)OCC2CCCO2)C(c2ccc(Cl)cc2)NC(=O)N1 (stereo not given)	12*	-5	0	5	9	-0.87	1
COc1ccc(/C=C(\C#N)C(=O)OCC(=O)NC(=O)NCCC(C)C)cc1	-1	6	0	7	-20	/	/
N#C/C(=C(/O)c1ccco1)c1nc2ccccc2s1	-2	-3	0	2	/	-0.58	/
Cc1cc(C)n(-c2ccc(C(=O)Nc3cc(C(F)(F)F)ccc3N3CCOCC3)cc2)n1	13*	-12	0	-6	-40	-0.69	0
COc1ccc(-n2nnnc2SCC(=O)Nc2nc3c(s2)CCCC3)cc1	-1	3	0	-3	19	0.03	/
Cc1cccc(S(=O)(=O)c2c(C)cc(C)nc2Cl)c1	-2	3	0	-10	-17	0.51	/
O=[N+]([O-])c1ccc(Sc2cccc3cccnc23)c([N+](=O)[O-])c1	16*	16	0	-5	19	0.08	-2
COc1cccc(NC(=O)C2CC(=O)OC23CCOC(C)(C)C3)c1 (stereo not given)	24*	-8	-1	0	-23	0.83	2
CCCC(C(=O)NC1CCCC1)N(CC1CCCO1)C(=O)c1snc(C(N)=O)c1N (stereo not given)	-4	-8	0	-6	-7	-0.32	/
O=C(CN1N=C(c2ccccc2)CCC1=O)NCCN1CCc2ccccc2C1	13*	/	0	-3	-42	-0.33	1
Cc1ccc(C(=O)N2CCOCC2)cc1Cl	-2	-16	0	-5	-54	0.07	/
O=[N+]([O-])c1cnn(-c2nc(-c3cccs3)cc(C(F)(F)F)n2)c1	1	3	0	-8	/	-0.57	/
CCOC(=O)C1(CC2CCCCO2)CCN(C(=O)Nc2ccccc2SC)CC1 (stereo not given)	12*	-30	0	2	/	0.47	3

Screens: PubChem BioAssay, several laboratories
